Bioassay records (PubChem)
Runt-SMMHC FRET = inhibitors of human RUNX1 Runt domain binding to CBFb-SMMHC; Q01196+Q13951; Cerulean-Runt/Venus-CBFb-SMMHC FRET ratio 530/480, 1 h; inhibition, % at 20 µM; actives 0.74% (n = 220,000);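 active = mean inhibition across duplicate retests at 20 µM reaching about 50%, limit read from the data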;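 also: 0% = DMSO wells and 100% = wells with excess untagged CBFb-SMMHC; inhibitors lower the FRET ratio by blocking Runt binding to CBFb-SMMHC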
RanGTP-Impb inh = inhibitors of RanGTP-importin-beta interaction, primary screen, biochemical, FRET, CFP-Ran, YFP-importin-beta, homogeneous. cell-free CFP-Ran/YFP-importin-beta FRET ratio. inhibition, % (no concentration beside the values). actives 1.1% (n = 300,000);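 active = more than half of the replicate wells show a fall in the fluorescence ratio signal beyond about 16%, limit read from the data, passing the limit was not always enough; inconclusive = exactly half of the replicate wells pass the set limit; inactive = fewer than half of replicates pass the limit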;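 also: 0% = DMSO wells and 100% = Ran loaded with GDP instead of GTP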
proKLK7 act = activators of human kallikrein-7 zymogen; P49862; purified proKLK7, EDANS-DABCYL substrate fluorescence; 100% is mature enzyme control, 0% vehicle; activation, % at 7 µM; actives 0.9% (n = 370,000);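 active = activation above the mean of all tested compounds plus 3 SD, computed per campaign excluding outliers beyond control limits, cut at about 13% in these data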
Target sequence (P49862 whole entry, looked up): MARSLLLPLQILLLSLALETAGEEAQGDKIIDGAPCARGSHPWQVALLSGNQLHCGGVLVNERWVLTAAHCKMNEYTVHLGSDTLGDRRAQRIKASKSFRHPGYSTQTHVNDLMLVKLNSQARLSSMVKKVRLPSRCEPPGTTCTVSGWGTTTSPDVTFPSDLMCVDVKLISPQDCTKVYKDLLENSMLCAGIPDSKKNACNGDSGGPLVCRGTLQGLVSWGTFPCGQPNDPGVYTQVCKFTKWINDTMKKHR
AI-2 QS modul = modulates the Vibrio harveyi AI-2 quorum sensing system; Vibrio harveyi JMH597 AI-2 luminescence/OD600 ratio, 9 h; hits give low values; strain lacks LuxN and CqsS sensors; 0 = neutral-control median; activity change, % at 7.5 µM; actives 0.4% (n = 300,000); in the data active = activity change below about -75%, passing the limit was not always enough; inconclusive = no clear call, values can overlap the other calls;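 also: luminescence divided by OD600 gain over 9 h not by final OD600 alone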
Runt-CBFb FRET = inhibitors of human RUNX1 Runt domain binding to CBFb; Cerulean-Runt/Venus-CBFb FRET ratio 530/480, 1 h; inhibition, % at 20 µM; actives 0.46% (n = 220,000);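 active = inhibition over about 50% at 20 µM in the single-dose screen, limit read from the data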;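 also: 0% = DMSO wells and 100% = excess unlabeled CBFb competitor control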
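Schedule: protein complex preformed 1 h, compound exposure 1 h, room temperature, dark; test system: Cerulean-labeled Runt domain protein; amount: 100 nM per protein; buffer or medium: Tris 50 mM pH 7.5, KCl, K2SO4, 0.01% BSA; read-out: loss of energy transfer signal; detection: FRET fluorescence; controls: 5 µM unlabeled CBFb as full-inhibition high control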
Wee1 degr inh = inhibitors of human Wee1 degradation. P30291. HeLa Luc-Wee1K328M stability, luciferase luminescence; 100% = proteasome inhibitor MG132 effect. reporter increase, % at 5 µM. actives 1.2% (n = 220,000). AID 1321;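 active = activation above the mean of all tested compounds plus 3 SD, set per screening run, cut at about 8.8% in these data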;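 also: cells exposed to compound for 20 h before luminescence read; 0% = DMSO alone and 100% = MG132 at 30 µM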
The depositor's hits bear a star. Rows were chosen to be rich in hits. Some 2.9% of all compounds tested hit in one or more screens of this group.

For Cc1[nH]c(=O)[nH]c(=O)c1S(=O)(=O)Nc1ccc(Oc2ccccc2)cc1 the results were Runt-SMMHC FRET -11, RanGTP-Impb inh -2, proKLK7 act 0, AI-2 QS modul 37, Runt-CBFb FRET -2 and Wee1 degr inh -2.
For Cc1cc(C)c2nc(NCCCNC(=S)NCCCN(C)C)c(C#N)cc2c1 the results were Runt-SMMHC FRET 89*, RanGTP-Impb inh -3, proKLK7 act 4, AI-2 QS modul -4, Runt-CBFb FRET 81* and Wee1 degr inh -4.
`COc1ccc(S[C@]2(C(=O)N(C)C)CC(=O)N(S(=O)(=O)c3ccc(F)cc3)[C@@H]2c2ccc(OC)cc2)cc1` gave proKLK7 act 1.
O=C(NCCc1ccccc1)c1ccc(Cl)c([N+](=O)[O-])c1 was read as Runt-SMMHC FRET -4, RanGTP-Impb inh 1, proKLK7 act 0, AI-2 QS modul 4, Runt-CBFb FRET -2 and Wee1 degr inh 9.4*.
For CC(C)(C)c1ccc(C(=O)NNc2cc(N3CCOCC3)nc(N3CCOCC3)n2)cc1 the results were Runt-SMMHC FRET -6, RanGTP-Impb inh 85*, proKLK7 act 0, AI-2 QS modul 8, Runt-CBFb FRET -1 and Wee1 degr inh 3.
CC(C)N1CCc2c(sc(NC(=O)c3cc4cc([N+](=O)[O-])ccc4s3)c2C(N)=O)C1 was read as Runt-SMMHC FRET 0, RanGTP-Impb inh 33*, proKLK7 act 0, AI-2 QS modul 11, Runt-CBFb FRET -2 and Wee1 degr inh -1.
O=C(Oc1ccc(C(=S)N2CCOCC2)cc1Br)c1cc(Cl)ccc1Cl was read as Runt-SMMHC FRET -4, RanGTP-Impb inh 1, proKLK7 act -1, AI-2 QS modul 4 and Wee1 degr inh -1.
Cc1cc(C)c(C(=O)NCCCN2CCOCC2)c(C)c1 was read as RanGTP-Impb inh 5, proKLK7 act 0 and AI-2 QS modul -2.
`O=C(Nc1cccc(F)c1)N1CCCC(CNS(=O)(=O)Cc2ccccc2)C1` (configuration not stated) gave Runt-SMMHC FRET 2, RanGTP-Impb inh -5, proKLK7 act 0, AI-2 QS modul 6, Runt-CBFb FRET 0 and Wee1 degr inh 0.
For CCCCn1c(SCC(=O)NCc2ccco2)nc2ccc(N3CCOCC3)cc2c1=O the results were Runt-SMMHC FRET -2, RanGTP-Impb inh inconclusive, proKLK7 act 15*, AI-2 QS modul -9, Runt-CBFb FRET 9 and Wee1 degr inh -1.
CCOC(=O)/C=C/C(=O)Nc1ccc(S(=O)(=O)N(C)c2ccccc2)cc1 was read as Runt-SMMHC FRET -3, RanGTP-Impb inh -2, proKLK7 act 1, AI-2 QS modul 19, Runt-CBFb FRET -2 and Wee1 degr inh 10*.
O=C(c1ccco1)N1CCN(Cc2cn[nH]c2-c2ccc(F)cc2F)CC1 was read as Runt-SMMHC FRET 1, RanGTP-Impb inh -5, proKLK7 act 0, AI-2 QS modul 33, Runt-CBFb FRET 1 and Wee1 degr inh 3.
For Cc1ccc(Cn2c(=N)c(C#N)cc3c(=O)n4cccc(C)c4nc32)cc1 the results were RanGTP-Impb inh 63*, AI-2 QS modul 37 and Wee1 degr inh 0.
For N#Cc1c2ccccc2nc2ccccc12 the results were Runt-SMMHC FRET 98*, RanGTP-Impb inh 18*, proKLK7 act -1, AI-2 QS modul 11, Runt-CBFb FRET 45 and Wee1 degr inh 4.
CCOc1ccc(NC2=CC(=O)CC(c3ccco3)C2)cc1 (configuration not stated) was read as Runt-SMMHC FRET 1, RanGTP-Impb inh 5, proKLK7 act 0, AI-2 QS modul -30, Runt-CBFb FRET 3 and Wee1 degr inh -3.
For O=C(NCCCN1CCOCC1)C(=O)N/N=C/c1ccccc1Cl the results were Runt-SMMHC FRET -5, RanGTP-Impb inh 0, proKLK7 act 0, AI-2 QS modul 5, Runt-CBFb FRET -1 and Wee1 degr inh 1.
CNC12CCc3cc(OC)c(OC)c(c31)-c1cc3c(cc1C2)OCO3 (configuration not stated) was read as proKLK7 act -2.
For COc1cccc(CN(CC(=O)NCc2ccccc2)C(=O)c2csnn2)c1 the results were RanGTP-Impb inh 1, proKLK7 act 0 and AI-2 QS modul 11.
For Cc1c(C(=O)Nc2ccccc2)cn2c(nc3ccccc32)c1C#N the results were Runt-SMMHC FRET -32, RanGTP-Impb inh 8, proKLK7 act 1, AI-2 QS modul 1, Runt-CBFb FRET -19 and Wee1 degr inh 1.
`Cc1[nH]c(C)c2c(=O)n(-c3ccccc3)ncc12` gave Runt-SMMHC FRET 1, RanGTP-Impb inh -1, proKLK7 act 1, AI-2 QS modul 10, Runt-CBFb FRET -1 and Wee1 degr inh 14*.
For CN(C)C(CNC(=S)Nc1ccc(F)cc1)c1cccnc1 (configuration not stated) the results were Runt-SMMHC FRET -2, RanGTP-Impb inh 6, proKLK7 act 0, AI-2 QS modul 14, Runt-CBFb FRET 1 and Wee1 degr inh 10*.
Screening CC(=O)c1ccc(NC(=O)c2ccc3nc(-c4ccco4)c(-c4ccco4)nc3c2)cc1 returned Runt-SMMHC FRET -69, RanGTP-Impb inh 35*, AI-2 QS modul 17, Runt-CBFb FRET -4 and Wee1 degr inh -2.
Screening Cc1nnc(SCC(=O)NC2CCCCC2)n1N returned proKLK7 act -1.
For CCCCn1c(NC(=O)c2ccc(F)cc2)c(C#N)c2nc3ccccc3nc21 the results were RanGTP-Impb inh 18* and AI-2 QS modul -29.
`CC1(C)CC(=O)C(C=Nc2cccc(/N=C/C3=C(O)CC(C)(C)CC3=O)n2)=C(O)C1` gave Runt-SMMHC FRET 7, RanGTP-Impb inh 32*, AI-2 QS modul 16, Runt-CBFb FRET 3 and Wee1 degr inh -2.
Cc1nn(C)cc1CN(C)C(=O)c1cc2nc(-c3ccco3)cc(C(F)(F)F)n2n1 was read as Runt-SMMHC FRET -3, RanGTP-Impb inh 5, proKLK7 act 16*, AI-2 QS modul 37, Runt-CBFb FRET -4 and Wee1 degr inh -2.
`COC(=O)c1nc2n(n1)C(c1cccc(Cl)c1)C1=C(CC(C)(C)CC1=O)N2` (configuration not stated) gave Runt-SMMHC FRET 3, RanGTP-Impb inh 7, proKLK7 act 19*, AI-2 QS modul 2, Runt-CBFb FRET 0 and Wee1 degr inh -3.
CC1CCCCN1S(=O)(=O)c1ccc(S(=O)(=O)N2CCN(C)CC2)cc1 (configuration not stated) was read as RanGTP-Impb inh -3, proKLK7 act -1 and AI-2 QS modul 18.
Screening O=C1OC(c2ccccc2)=N/C1=C\C=C\c1ccco1 returned Runt-SMMHC FRET -3, RanGTP-Impb inh 1, proKLK7 act 1, AI-2 QS modul -6, Runt-CBFb FRET 14 and Wee1 degr inh -2.
